Assay results from ChEMBL document CHEMBL1124050, “2,4-Diamino-6,7-dimethoxyquinazolines. 4. 2-[4-(substituted oxyethoxy) piperidino] derivatives as alpha 1-adrenoceptor antagonists and antihypertensive agents” (J Med Chem, 1988).
Active and inactive are the calls of the source. The rule behind the calls is not given here.

Key:
Rattus norvegicus [1] = test: Antihypertensive activity in spontaneously hypertensive rats (SHR) at 5 mg/kg dose (po) after 1 h; assay type: functional
Procedure, shortened: (§1)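 Spontaneously hypertensive rats given 5 mg/kg orally; blood pressure measured, with percentage reduction determined at 1 and 6 h after dosing.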

Rattus norvegicus [2] = test: Antihypertensive activity in spontaneously hypertensive rats (SHR) at 5 mg/kg dose (po) after 6 h; assay type: functional; procedure, shortened: as §1
[3] = molecular target: T1, Adrenergic receptor alpha-1 (Rattus norvegicus, UniProt P15823+P23944+P43140); test: Binding affinity for alpha-1 adrenergic receptor by displacement of [3H]-prazosin from rat brain homogenate preparation; assay type: tissue-based
T1 sequence (P15823 whole entry): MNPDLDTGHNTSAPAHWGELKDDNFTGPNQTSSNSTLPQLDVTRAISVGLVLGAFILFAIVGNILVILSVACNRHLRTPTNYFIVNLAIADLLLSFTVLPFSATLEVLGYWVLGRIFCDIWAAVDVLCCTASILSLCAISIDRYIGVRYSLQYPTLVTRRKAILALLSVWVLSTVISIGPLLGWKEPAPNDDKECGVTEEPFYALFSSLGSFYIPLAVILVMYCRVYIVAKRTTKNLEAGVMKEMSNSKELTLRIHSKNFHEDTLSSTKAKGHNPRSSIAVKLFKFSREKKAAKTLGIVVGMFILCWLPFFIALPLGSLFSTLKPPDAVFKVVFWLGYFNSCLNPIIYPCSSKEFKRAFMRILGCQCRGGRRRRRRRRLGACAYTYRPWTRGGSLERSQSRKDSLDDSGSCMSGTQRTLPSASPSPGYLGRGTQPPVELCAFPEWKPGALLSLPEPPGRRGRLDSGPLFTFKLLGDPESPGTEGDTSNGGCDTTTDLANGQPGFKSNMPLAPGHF
T1 sequence (P23944 whole entry): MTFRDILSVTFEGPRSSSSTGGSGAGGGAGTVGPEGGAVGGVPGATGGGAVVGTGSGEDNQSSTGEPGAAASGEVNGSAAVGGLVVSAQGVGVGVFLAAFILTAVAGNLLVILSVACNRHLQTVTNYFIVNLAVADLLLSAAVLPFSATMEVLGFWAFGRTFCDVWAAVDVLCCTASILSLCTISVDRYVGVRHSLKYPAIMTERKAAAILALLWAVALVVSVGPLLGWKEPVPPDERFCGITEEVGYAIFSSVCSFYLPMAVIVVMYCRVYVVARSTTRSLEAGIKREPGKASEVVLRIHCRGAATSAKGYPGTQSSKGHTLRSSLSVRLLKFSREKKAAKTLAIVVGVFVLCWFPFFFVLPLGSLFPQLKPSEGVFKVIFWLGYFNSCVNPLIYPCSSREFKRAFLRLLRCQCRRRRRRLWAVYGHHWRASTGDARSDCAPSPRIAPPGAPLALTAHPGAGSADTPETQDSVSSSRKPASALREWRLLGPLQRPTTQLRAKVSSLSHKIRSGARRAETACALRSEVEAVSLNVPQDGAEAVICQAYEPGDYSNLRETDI
T1 sequence (P43140 whole entry): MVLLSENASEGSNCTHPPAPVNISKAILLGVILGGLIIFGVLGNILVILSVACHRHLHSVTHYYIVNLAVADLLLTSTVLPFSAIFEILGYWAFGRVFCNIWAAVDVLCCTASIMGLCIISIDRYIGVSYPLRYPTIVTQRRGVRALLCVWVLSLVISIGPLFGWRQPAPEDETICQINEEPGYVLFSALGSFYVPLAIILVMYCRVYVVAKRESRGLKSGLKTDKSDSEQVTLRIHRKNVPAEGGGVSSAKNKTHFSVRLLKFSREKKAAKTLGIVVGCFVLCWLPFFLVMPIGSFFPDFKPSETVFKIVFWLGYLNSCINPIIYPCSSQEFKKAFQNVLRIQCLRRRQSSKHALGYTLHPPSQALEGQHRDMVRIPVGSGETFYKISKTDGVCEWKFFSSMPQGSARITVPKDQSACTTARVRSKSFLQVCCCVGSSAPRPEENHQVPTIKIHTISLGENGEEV

[4] = molecular target: T2, Adrenergic receptor alpha-2 (Rattus norvegicus) (UniProt P22086+P19328+P22909); test: Binding affinity for alpha-2 adrenergic receptor by displacement of [3H]clonidine at 10e-6 M from rat brain homogenate preparation; NA=indicates less than 50%; assay type: tissue-based
Procedure, shortened: (§2)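 Rat brain homogenate; percentage displacement of [3H]clonidine by test agent at 10⁻⁶ M; NA denotes under 50%. Mean ± SEM of at least three separate experiments, each in triplicate.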

[5] = molecular target: T2, Adrenergic receptor alpha-2 (Rattus norvegicus); test: Binding affinity for alpha-2 adrenergic receptor by displacement of [3H]clonidine at 10e-6 M from rat brain homogenate preparation; assay type: tissue-based; procedure, shortened: as §2
Oryctolagus cuniculus [6] = species on record: Oryctolagus cuniculus; test: Concentration producing a 40% reduction in contractile response in rabbit pulmonary artery (Functional alpha-antagonist activity); EC40-post
Oryctolagus cuniculus [7] = species on record: Oryctolagus cuniculus; test: Concentration producing a 40% increase in [3H]- overflow in rabbit pulmonary artery (Functional alpha-antagonist activity);EC40-pre, NA=indicates no activity at 10e-5 M.
Oryctolagus cuniculus [8] = species on record: Oryctolagus cuniculus; test: Concentration producing a 40% increase in [3H]- overflow in rabbit pulmonary artery (Functional alpha-antagonist activity)
Oryctolagus cuniculus [9] = species on record: Oryctolagus cuniculus; test: Concentration producing a 40% reduction in contractile response in rabbit pulmonary artery (Functional alpha-antagonist activity)
Oryctolagus cuniculus [10] = species on record: Oryctolagus cuniculus; test: Concentration producing a 40% increase in [3H]- overflow in rabbit pulmonary artery (Functional alpha-antagonist activity)d; NA= indicates no activity at 10e-5 M.
[11] = molecular target: T2, Adrenergic receptor alpha-2 (Rattus norvegicus); test: Binding affinity for alpha-2 adrenergic receptor by displacement of [3H]clonidine at 10e-6 M from rat brain homogenate preparation; indicates less than 50%; assay type: tissue-based; procedure, shortened: as §2
Oryctolagus cuniculus [12] = species on record: Oryctolagus cuniculus; test: Concentration producing a 40% increase in [3H]- overflow in rabbit pulmonary artery (Functional alpha-antagonist activity); EC40-pre NA=indicates no activity at 10e-5 M.

Ki [3] | Displacement [4] | Displacement [5] | Displacement [11] | SMILES | Reduction (Rattus norvegicus [1]) | Reduction (Rattus norvegicus [2]) | EC40 (Oryctolagus cuniculus [6]) | EC40 (Oryctolagus cuniculus [7]) | EC40 (Oryctolagus cuniculus [8]) | EC40 (Oryctolagus cuniculus [9]) | EC40 (Oryctolagus cuniculus [10]) | EC40 (Oryctolagus cuniculus [12])
2.2 nM | < 50% | – | – | COc1cc2nc(N3CCC(OCCO)CC3)nc(N)c2cc1OC | 8% | 10% | – | – | – | – | – | –
0.67 nM | – | 73.4% | – | COc1cc2nc(N3CCC(OCCOC(C)C)CC3)nc(N)c2cc1OC | 26% | 15% | – | – | – | – | – | –
– | – | – | – | COc1cc2nc(N3CCC(OCCOC4CCCC4)CC3)nc(N)c2cc1OC | 20% | 11% | – | – | – | – | – | –
2.12 nM | – | 53% | – | COCCOC1CCN(c2nc(N)c3cc(OC)c(OC)cc3n2)CC1 | 57% | 28% | – | – | – | – | – | –
1.41 nM | – | 68.7% | – | COc1cc2nc(N3CCC(OCC(C)OC)CC3)nc(N)c2cc1OC (stereo unspecified) | 34% | 16% | – | – | – | – | – | –
1.14 nM | – | 75.7% | – | COc1cc2nc(N3CCC(OCC(C)(C)OC)CC3)nc(N)c2cc1OC | 20% | 9% | – | – | – | – | – | –
0.62 nM | – | 97% | – | COc1cc2nc(N3CCC(OCC(C)(O)c4ccccc4)CC3)nc(N)c2cc1OC (stereo unspecified) | 23% | 20% | – | – | – | – | – | –
0.99 nM | – | 74.3% | – | CCOC(C)COC1CCN(c2nc(N)c3cc(OC)c(OC)cc3n2)CC1 (stereo unspecified) | 43% | 20% | – | – | – | – | – | –
0.15 nM | – | 91% | – | COc1cc2nc(N3CCC(OCC(O)c4ccccc4)CC3)nc(N)c2cc1OC (stereo unspecified) | 26% | 16% | – | – | – | – | – | –
1.28 nM | – | 61.7% | – | COc1cc2nc(N3CCC(OCC(C)(C)O)CC3)nc(N)c2cc1OC | 40% | 22% | – | – | – | – | – | –
0.48 nM | – | 79.3% | – | COc1cc2nc(N3CCC(OCCOc4ccccc4)CC3)nc(N)c2cc1OC | 26% | 18% | 44 nM | inactive | – | – | – | –
3.52 nM | – | 55% | – | COc1cc2nc(N3CCC(OCC(C)O)CC3)nc(N)c2cc1OC (stereo unspecified) | 30% | 19% | – | – | – | – | – | –
– | – | – | – | COc1cc2nc(N3CCN(C(=O)c4ccco4)CC3)nc(N)c2cc1OC [PRAZOSIN] | 33% | 29% | – | – | 1300 nM | 4.5 nM | – | –
1.03 nM | – | 76% | – | CCCCOCCOC1CCN(c2nc(N)c3cc(OC)c(OC)cc3n2)CC1 | 27% | 20% | – | – | – | – | – | –
0.15 nM | – | 97.5% | – | CCOC(C)(COC1CCN(c2nc(N)c3cc(OC)c(OC)cc3n2)CC1)c1ccccc1 (stereo unspecified) | 20% | 13% | – | – | – | 15 nM | inactive | –
0.52 nM | – | 84.5% | – | CCOC(COC1CCN(c2nc(N)c3cc(OC)c(OC)cc3n2)CC1)c1ccccc1 (stereo unspecified) | 16% | 12% | – | – | – | – | – | –
10 nM | – | – | < 50% | CCOCC(OC1CCN(c2nc(N)c3cc(OC)c(OC)cc3n2)CC1)c1ccccc1 (stereo unspecified) | 24% | 19% | – | – | – | – | – | –
1.81 nM | – | 65.3% | – | CCOCCOC1CCN(c2nc(N)c3cc(OC)c(OC)cc3n2)CC1 | 22% | 20% | 38 nM | – | – | – | – | inactive
